From ChEMBL document CHEMBL3124814, “Synthesis and Anti-HCV Activity of 4-Hydroxyamino α-Pyranone Carboxamide Analogues” (ACS Med Chem Lett, 2014)

Legend:
[1] = Cytotoxicity against human HuH7 cells expressing luciferase reporter gene after 3 days by WST-8 assay; type: cell-based, Huh-7
In short: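 LucNeo#2 subgenomic replicon cells, 50,000 cells/mL, pre-incubated 24 h in DMEM/10% FBS/antibiotics/1 mg/mL G418, then exposed 3 days to various compound concentrations without G418.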

[2] = (§1) Selectivity index, ratio of CC50 for human HuH7 cells to EC50 for HCV1b; design: species or system Huh-7
In short: (§2)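 Ratio of CC50 (WST-8 viable cell reduction) to EC50 (luciferase inhibition), both from LucNeo#2 replicon cells treated 3 days with compound in G418-free medium.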

[3] = test system: Hepatitis C virus; assay: Antiviral activity against HCV1b infected in human HuH7 cells expressing luciferase reporter gene assessed as reduction of luciferase activity after 3 days; type: functional, organism-based, Hepacivirus hominis; conditions: genotype 1b, Huh-7, 72 h
In short: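 Subgenomic HCV replicon cells with luciferase reporter (LucNeo#2), 50,000 cells/mL in DMEM + 10% FBS, antibiotics, 1 mg/mL G418 for 24 h; then 3 days with various compound concentrations in fresh medium lacking G418. Cells PBS-washed, lysed, luciferase read by luminometer; EC50 as concentration giving 50% inhibition of luciferase activity.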

[4] = test system: Huh-7; assay: as §1; in short: as §2
[5] = test system: Hepatitis C virus; assay: Antiviral activity against HCV1b infected in human NNC2 cells assessed as inhibition of viral RNA replication after 3 days by RT-PCR analysis; type: functional, organism-based, Hepacivirus hominis; conditions: genotype 1b, NNC2, 72 h
In short: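 Full-genome HCV RNA replicon cells (NNC#2), 30,000 cells/mL, held 24 h in DMEM + 10% FBS + 1 mg/mL G418, then 3 days in fresh G418-free medium with various concentrations.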

[6] = Cytotoxicity against human NNC2 cells assessed as GAPDH RNA level; type: cell-based
In short: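 NNC#2 full-genome replicon cells, 30,000 cells/mL, 24 h in DMEM/10% FBS/1 mg/mL G418, then 3 days with various concentrations without G418. GAPDH RNA, as cell-viability index, measured by real-time PCR simultaneously with HCV RNA; CC50 derived.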

Row | SMILES | CC50 at 72 h [1] [nM] | Ratio CC50/EC50 [2] | EC50 [3] [nM] | Ratio CC50/EC50 [4] | EC50 [5] [nM] | EC90 [5] [nM] | CC50 [6] [nM]
1 | O=C(Nc1ccccc1)c1c(NO)cc(-c2ccc(Cl)cc2)oc1=O | 11000 | 19.6 | 560 |  |  |  | 
2 | COc1ccc(-c2cc(NO)c(C(=O)NCc3ccccc3)c(=O)o2)cc1 | > 20000 | 35.1 | 570 |  |  |  | 
3 | CNC(=O)c1c(NO)cc(-c2ccc(C)cc2)oc1=O | > 20000 | 14.1 | 1420 |  |  |  | 
4 | Cc1ccc(-c2cc(NO)c(C(=O)Nc3ccccc3)c(=O)o2)cc1 | > 20000 | 13.8 | 1450 |  |  |  | 
5 | CC(C)NC(=O)c1c(NO)cc(-c2ccccc2)oc1=O | > 20000 | 44.4 | 450 |  |  |  | 
6 | Cc1ccc(NC(=O)c2c(NO)cc(-c3ccc(F)cc3)oc2=O)cc1 | > 20000 | 10.2 | 1950 |  |  |  | 
7 | COC(=O)CNC(=O)c1c(NO)cc(-c2ccc(OC)cc2)oc1=O | > 20000 | 6.7 | 2960 |  |  |  | 
8 | O=C(NCCCO)c1c(NO)cc(-c2ccccc2)oc1=O | > 20000 | 44.4 | 450 |  |  |  | 
9 | O=C(NCc1ccccc1)c1c(NO)cc(-c2ccc(Cl)cc2)oc1=O | > 20000 | 29.4 | 680 |  |  |  | 
10 | COc1ccc(-c2cc(NO)c(C(=O)Nc3ccccc3)c(=O)o2)cc1 | 16200 | 28.9 | 560 |  |  |  | 
11 | CNC(=O)c1c(-c2ccc(F)cc2)oc2cc(N(CCO)S(C)(=O)=O)c(C3CC3)cc12 [NESBUVIR] | > 20000 | 57.1 | 350 |  |  |  | 
12 | COC(=O)CNC(=O)c1c(NO)cc(-c2ccc(Cl)cc2)oc1=O | > 20000 | 6.5 | 3060 |  |  |  | 
13 | O=C(Nc1ccccc1)c1c(NO)cc(-c2ccccc2)oc1=O | 11600 | 33.1 | 350 |  |  |  | 
14 | Cc1ccc(-c2cc(NO)c(C(=O)NCc3ccccc3)c(=O)o2)cc1 | > 20000 | 21.9 | 910 |  |  |  | 
15 | COC(=O)CNC(=O)c1c(NO)cc(-c2ccccc2)oc1=O | > 20000 | 10.9 | 1840 |  |  |  | 
16 | COc1ccc(NC(=O)c2c(NO)cc(-c3ccccc3)oc2=O)cc1 | > 20000 | 117.6 | 170 |  |  |  | 
17 | Cc1ccccc1NC(=O)c1c(NO)cc(-c2ccccc2)oc1=O | > 20000 | 37 | 540 |  |  |  | 
18 | O=C(NCCO)c1c(NO)cc(-c2ccccc2)oc1=O | > 20000 | 13.5 | 1480 |  |  |  | 
19 | COC(=O)CNC(=O)c1c(NO)cc(-c2ccc(C)cc2)oc1=O | > 20000 | 5 | 3990 |  |  |  | 
20 | COC(=O)c1ccc(NC(=O)c2c(NO)cc(-c3ccccc3)oc2=O)cc1 | > 20000 | 60.6 | 330 |  |  |  | 
21 | O=C(NCc1ccccc1)c1c(NO)cc(-c2ccccc2)oc1=O | > 20000 | 69 | 290 |  |  |  | 
22 | CCC[C@H](NC(=O)[C@@H]1[C@H]2CCC[C@H]2CN1C(=O)[C@@H](NC(=O)[C@@H](NC(=O)c1cnccn1)C1CCCCC1)C(C)(C)C)C(=O)C(=O)NC1CC1 [TELAPREVIR] | > 20000 |  | 450 | 44.4 |  |  | 

Row | SMILES | CC50 at 72 h [1] [nM] | Ratio CC50/EC50 [2] | EC50 [3] [nM] | Ratio CC50/EC50 [4] | EC50 [5] [nM] | EC90 [5] [nM] | CC50 [6] [nM]
23 | COc1ccc(-c2cc(NO)c(C(=O)Nc3ccc(C)cc3)c(=O)o2)cc1 | > 20000 | 12.5 | 1600 |  |  |  | 
24 | O=C(NCc1ccccc1)c1c(NO)cc(-c2ccc(F)cc2)oc1=O | > 20000 | 16.9 | 1180 |  |  |  | 
25 | CNC(=O)c1c(NO)cc(-c2ccc(OC)cc2)oc1=O | > 20000 | 28.6 | 700 |  |  |  | 
26 | O=C(Nc1ccccc1)c1c(NO)cc(-c2ccc(F)cc2)oc1=O | 10300 | 9.7 | 1060 |  |  |  | 
27 | Cc1ccc(-c2cc(NO)c(C(=O)NCCO)c(=O)o2)cc1 | > 20000 | 7.7 | 2580 |  |  |  | 
28 | CNC(=O)c1c(NO)cc(-c2ccc(Cl)cc2)oc1=O | > 20000 | 25.6 | 780 |  |  |  | 
29 | CNC(=O)c1c(NO)cc(-c2ccccc2)oc1=O | > 20000 | 33.3 | 600 |  |  |  | 
30 | Cc1cccc(NC(=O)c2c(NO)cc(-c3ccccc3)oc2=O)c1 | > 20000 | 74.1 | 270 |  |  |  | 
31 | O=C(Nc1ccc(Cl)cc1)c1c(NO)cc(-c2ccccc2)oc1=O | > 20000 | 50 | 400 |  |  |  | 
32 | O=C(Nc1ccc(F)cc1)c1c(NO)cc(-c2ccccc2)oc1=O | > 20000 | 62.5 | 320 |  |  |  | 
33 | O=C(Nc1ccc(O)cc1)c1c(NO)cc(-c2ccccc2)oc1=O | > 20000 | 20 | 1000 |  |  |  | 
34 | Cc1ccc(NC(=O)c2c(NO)cc(-c3ccccc3)oc2=O)cc1 | > 20000 | 111.1 | 180 |  | 77 | 450 | > 10000
35 | CCNC(=O)c1c(NO)cc(-c2ccccc2)oc1=O | > 20000 | 20 | 1000 |  |  |  | 
36 | O=C(Nc1ccc(Br)cc1)c1c(NO)cc(-c2ccccc2)oc1=O | > 20000 | 66.7 | 300 |  |  |  | 
37 | COc1ccc(-c2cc(NO)c(C(=O)NCCO)c(=O)o2)cc1 | > 20000 | 14.2 | 1410 |  |  |  | 
38 | Cc1ccc(NC(=O)c2c(NO)cc(-c3ccc(C)cc3)oc2=O)cc1 | > 20000 | 43.5 | 460 |  |  |  | 
39 | COC(=O)CNC(=O)c1c(NO)cc(-c2ccc(F)cc2)oc1=O | > 20000 | 10.3 | 1930 |  |  |  | 
40 | CCCNC(=O)c1c(NO)cc(-c2ccccc2)oc1=O | > 20000 | 44.4 | 450 |  |  |  | 
41 | Cc1ccc(NC(=O)c2c(NO)cc(-c3ccc(Cl)cc3)oc2=O)cc1 | > 20000 | 14 | 1430 |  |  |  | 
42 | O=C(NCCO)c1c(NO)cc(-c2ccc(F)cc2)oc1=O | > 20000 | 6.7 | 2980 |  |  |  | 
43 | O=C(NCCO)c1c(NO)cc(-c2ccc(Cl)cc2)oc1=O | > 20000 | 5 | 4000 |  |  |  | 
44 | CNC(=O)c1c(NO)cc(-c2ccc(F)cc2)oc1=O | > 20000 | 11.4 | 1750 |  |  |  | 
